For nine compounds, Activity results are on record in ChEMBL document CHEMBL1150353, “Development of novel antiatherogenic biaryls: design, synthesis, and reactivity” (2008).

Test [1] can be described thus: Antioxidant activity in HMEC1 cells assessed as inhibition of LDL oxidation at 10 uM after 6 hrs by TBARS assay relative to control. The test is classed as functional, Homo sapiens, HMEC-1. More on the design: scale not given: the % may be the effect or the level left. Put shortly: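 HMEC-1 (sparse proliferative) in serum-free RPMI-1640 with native LDL 100 µg apoB/mL and CuSO4 1 µM, 37 °C, 6 h; compounds added from DMSO (<0.1% final) at 10 µM just before oxidation, in duplicate. TBARS in medium measured fluorimetrically; expressed as % of TBARS with cells and no agent.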

For test [2], the system named is HMEC-1. As to the kind of experiment: Protection against oxidized LDL-induced cytotoxicity in HMEC1 cells assessed as residual cell viability after 24 hrs by MTT assay relative to control. The test is classed as functional, Homo sapiens. Put shortly:
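HMEC-1 exposed 6 h at 37 °C to native LDL (100 µg apoB/mL) with 1 µM CuSO4 in serum-free RPMI, with or without agent (10 µM, DMSO <0.1%); toxicity of the cell-oxidized LDL read by MTT after 24 h, as % of unstimulated cells kept in fresh RPMI without LDL or antioxidant.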

For test [3], the system named is HMEC-1. In words: Inhibition of 4-hydroxynonenal-induced carbonyl stress in HMEC1 cells assessed as prevention of increase in carbonylated protein level at 10 uM relative to control. The note with it: Homo sapiens. The class given is functional, cell-based. The method in brief: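 HMEC-1 were incubated overnight with 50 µM 4-HNE in FCS-free RPMI-1640 with the compound, then washed, scraped and pelleted. Protein was derivatized for 1 h at room temperature with 0.1% DNPH in 2 M HCl, precipitated with TCA, and washed with ethanol/ethyl acetate. It was dissolved in 8 M guanidine buffer (pH 7.4) and read at 365 nm. Results are % of unstimulated control, mean of four experiments.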

Another test concerns U-937. As to the kind of experiment: Inhibition of foam cell formation in LDL exposed human U937 cells assessed as accumulation of red O-stained lipid droplets at 10 uM for 14 hrs by nile red fluorescence assay. The class given is functional, cell-based. The method in brief:
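U937 grown in RPMI with 10% FCS were used at subconfluence. They were incubated for 14 h in fresh RPMI containing native LDL (100 µg/mL), 1 µM CuSO₄ and agent (10 µM). Cells were fixed in 10% paraformaldehyde, stained with 0.5 µg/mL Nile Red, scraped and read fluorometrically (ex 460/em 550 nm). Parallel slides were stained with oil red O and hematoxylin and examined microscopically. Data are the mean of three experiments.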

A short description of test [4]: (§1) Cytoprotective activity against ultraviolet irradiation oxidized LDL-induced cytotoxicity in HMEC1 cells assessed as residual cell survival at 10 uM for 24 hrs by MTT assay relative to control. The class given is functional, Homo sapiens, HMEC-1. The method in brief: (§2)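 HMEC-1 were exposed to UV-C-oxidized LDL. LDL at 2 mg apoB/mL with 2 µmol/L CuSO₄ was irradiated for 2 h at 254 nm, then added to the medium at 200 µg apoB/mL together with the compound. MTT viability was read after 24 h, as % of unstimulated cells in LDL-free medium. Each value is the mean of four determinations.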

Test [5] concerns HMEC-1. As to the kind of experiment: Cytoprotective activity against ultraviolet irradiation oxidized LDL and 4-hydroxynonenal-induced cytotoxicity in HMEC1 cells assessed as cell survival at 10 uM after 24 hrs relative to control. The test is classed as functional, cell-based. The note with it: Homo sapiens. The method in brief: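 HMEC-1 were exposed to 4-HNE added directly to the medium, or to UV-oxidized LDL. For the oxidized LDL, LDL at 2 mg apoB/mL with 2 µmol/L CuSO₄ was irradiated with UV-C (254 nm) for 2 h and then added at 200 µg apoB/mL. Compounds were present during exposure. Viability was read by MTT after 24 h, as % of cells in LDL-free medium. Each value is the mean of four determinations.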

The subject of test [6] is HMEC-1. Described as §1. The test is classed as functional. The note with it: Homo sapiens. The method in brief: as §2

Calls of active or inactive are those of the source. No cut-off for these calls is given here.

Take `CCOP(=O)(/C=C/c1cc(OC)c(O)c(-c2cc(C=O)cc(OC)c2O)c1)OCC`: the Activity in test [1] was 67.5%; with HMEC-1 [2] it was 63.5%.

For `COc1cc(C=O)cc(-c2cc(C=O)cc(OC)c2O)c1O`, the Activity in test [1] was 86.2%; in the test on HMEC-1 [2], 40.5%.

As to `COc1cc(/C=N/NC(=O)c2ccncc2)cc(-c2cc(/C=N/NC(=O)c3ccncc3)cc(OC)c2O)c1O`, the Activity in test [1] amounted to 83%; in the test with HMEC-1 [2], 13.5%. The result in the test with HMEC-1 [3] was inactive.

For `CCOP(=O)(/C=C/c1cc(OC)c(O)c(-c2cc(/C=C/P(=O)(OCC)OCC)cc(OC)c2O)c1)OCC`, in the test with U-937, the outcome was Active. The Activity is 67.4% in test [1] and 66% in the test on HMEC-1 [2].

On to `CC(C)(Sc1cc(C(C)(C)C)c(O)c(C(C)(C)C)c1)Sc1cc(C(C)(C)C)c(O)c(C(C)(C)C)c1` [PROBUCOL], for which the results for the Activity (in test [1]; with HMEC-1 [2]) were 10% and 92%, respectively.

In the case of `COc1cc(/C=N/Nc2nncc3ccccc23)cc(-c2cc(/C=N/Nc3nncc4ccccc34)cc(OC)c2O)c1O.Cl`, the outcome with U-937, in the test with HMEC-1 [5] and with HMEC-1 [3] was Active. In addition, the figures for the Activity (in test [4]; in test [1]; in the test with HMEC-1 [2]) were 80%, 2.8% and 82%, respectively.

Consider `CCOP(=O)(/C=C/c1cc(OC)c(O)c(-c2cc(/C=N/NC(=O)c3ccncc3)cc(OC)c2O)c1)OCC`, for which the figures for the Activity (in test [1]; with HMEC-1 [2]) were 67.5% and 31.2%, respectively.

Take `CCOP(=O)(/C=C/c1cc(OC)c(O)c(-c2cc(/C=N/Nc3nncc4ccccc34)cc(OC)c2O)c1)OCC.Cl`: in the test with HMEC-1 [6], the outcome was Active. The results for the Activity (in test [1]; in the test with HMEC-1 [2]) were 4.1% and 61.2%, respectively.

Regarding `Cc1c(C)c2c(c(C)c1O)CC[C@@](C)(CCC[C@H](C)CCC[C@H](C)CCCC(C)C)O2` [ALPHA-TOCOPHEROL], the Activity in test [1] came out at 55%; in the test on HMEC-1 [2], 29%.
